{"source": "ChEMBL document CHEMBL2169742", "about": "“Design, synthesis, and biological evaluation of novel transrepression-selective liver X receptor (LXR) ligands with 5,11-dihydro-5-methyl-11-methylene-6H-dibenz[b,e]azepin-6-one skeleton” (J Med Chem, 2012)", "key": {"[1]": {"biological_target": "T1, Oxysterols receptor LXR-alpha (Homo sapiens, UniProt Q13133)", "T1 sequence (Q13133 whole entry)": "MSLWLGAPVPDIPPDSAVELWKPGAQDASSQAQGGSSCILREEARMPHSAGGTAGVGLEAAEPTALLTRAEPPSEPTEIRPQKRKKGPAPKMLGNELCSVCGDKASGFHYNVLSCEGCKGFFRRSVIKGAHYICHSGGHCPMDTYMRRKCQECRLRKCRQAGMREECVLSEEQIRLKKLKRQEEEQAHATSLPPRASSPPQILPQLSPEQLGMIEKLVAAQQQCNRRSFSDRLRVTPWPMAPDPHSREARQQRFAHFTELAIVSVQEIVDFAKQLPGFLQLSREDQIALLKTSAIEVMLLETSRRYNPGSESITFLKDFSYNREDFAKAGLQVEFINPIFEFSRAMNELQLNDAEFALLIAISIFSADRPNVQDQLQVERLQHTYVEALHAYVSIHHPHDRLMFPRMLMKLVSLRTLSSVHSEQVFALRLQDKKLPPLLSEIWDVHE", "test": "Transactivational antagonist activity at human LXRalpha transfected in HEK293 cells expressing CMX-Gal4N assessed as inhibition of T1317-induced luciferase activity after 16 hrs by reporter gene assay", "type": "functional, cell-based"}, "[2]": {"test_system": "Peritoneal macrophage cell", "test": "Inhibition of LPS-induced IL-6 production in LXRalpha,LXRbeta-deficient C57BL/6J mouse peritoneal macrophages at 10 uM incubated for 6 hrs prior to LPS-challenge measured after 18 hrs by ELISA", "type": "functional, cell-based", "procedure,_shortened": "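Thioglycollate-elicited peritoneal macrophages came from 8–10-week LXRα/β-null mice on C57BL/6J background, harvested 4 days post-injection. They were adhered, rested 24 h and plated at 2 × 10⁵/well, then pretreated with compound 6 h before LPS 10 ng/mL. Supernatant mIL-6 was measured by ELISA after 18 h; means ± SE of ≥3 independent measurements, ANOVA.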"}, "[3]": {"biological_target": "T2, Oxysterols receptor LXR-beta (Homo sapiens, UniProt P55055)", "T2 sequence (P55055 whole entry)": "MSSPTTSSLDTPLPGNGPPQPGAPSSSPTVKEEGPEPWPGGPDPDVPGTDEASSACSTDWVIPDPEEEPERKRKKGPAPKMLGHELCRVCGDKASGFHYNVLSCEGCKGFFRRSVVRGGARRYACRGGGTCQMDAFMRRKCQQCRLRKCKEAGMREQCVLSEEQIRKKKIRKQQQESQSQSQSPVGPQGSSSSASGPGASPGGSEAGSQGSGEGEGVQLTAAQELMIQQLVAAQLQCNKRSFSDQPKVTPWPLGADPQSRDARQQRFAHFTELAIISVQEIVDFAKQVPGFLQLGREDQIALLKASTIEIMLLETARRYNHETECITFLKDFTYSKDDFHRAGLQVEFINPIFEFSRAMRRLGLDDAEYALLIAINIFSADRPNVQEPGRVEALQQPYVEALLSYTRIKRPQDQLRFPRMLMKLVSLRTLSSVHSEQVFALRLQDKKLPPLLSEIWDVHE", "test": "Transactivational agonist activity at human LXRbeta transfected in HEK293 cells expressing CMX-Gal4N assessed as luciferase activity at 30 uM after 16 hrs by reporter gene assay", "type": "cell-based", "conditions": "hek293, 16 h"}, "[4]": {"biological_target": "T2, Oxysterols receptor LXR-beta", "test": "Transactivational antagonist activity at human LXRbeta transfected in HEK293 cells expressing CMX-Gal4N assessed as inhibition of T1317-induced luciferase activity after 16 hrs by reporter gene assay", "type": "functional, cell-based"}, "[5]": {"biological_target": "T3, Bile acid receptor (Homo sapiens) (UniProt Q96RI1)", "T3 sequence (whole entry)": "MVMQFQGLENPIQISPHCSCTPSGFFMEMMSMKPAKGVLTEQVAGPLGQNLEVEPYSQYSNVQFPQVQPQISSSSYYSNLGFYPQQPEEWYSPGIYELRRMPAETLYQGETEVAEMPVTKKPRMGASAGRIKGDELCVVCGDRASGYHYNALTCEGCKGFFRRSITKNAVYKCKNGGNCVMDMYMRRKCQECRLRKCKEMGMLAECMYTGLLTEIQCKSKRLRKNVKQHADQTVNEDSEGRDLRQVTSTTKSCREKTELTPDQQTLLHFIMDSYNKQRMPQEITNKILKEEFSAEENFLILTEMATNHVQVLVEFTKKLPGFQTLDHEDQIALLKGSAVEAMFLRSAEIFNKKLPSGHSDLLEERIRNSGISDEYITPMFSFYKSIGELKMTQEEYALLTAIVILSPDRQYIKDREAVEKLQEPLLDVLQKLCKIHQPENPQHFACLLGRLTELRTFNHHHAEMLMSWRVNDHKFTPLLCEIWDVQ", "test": "Agonist activity at human Gal4-fused FXR assessed as luciferase activity at 0.03 to 10 uM by reporter gene assay", "type": "functional"}, "[6]": {"test": "Transrepressional activity at LXR in C57BL/6J mouse peritoneal macrophages assessed as inhibition of LPS-induced IL-1beta mRNA expression at 10 uM incubated for 6 hr prior to LPS-challenge measured after 18 hrs by RT-PCR analysis", "procedure,_shortened": "(§1)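 Thioglycollate-elicited peritoneal macrophages (wild-type C57BL/6J or LXRα-null, 8–10 weeks) were plated at 4 × 10⁶/well and pretreated with compound 6 h before LPS 100 ng/mL. Cells were harvested after 18 h. il-6 and il-1β mRNA were measured by real-time quantitative PCR, normalized to GAPDH.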"}, "[7]": {"biological_target": "T1, Oxysterols receptor LXR-alpha", "test": "Transactivational agonist activity at human LXRalpha transfected in HEK293 cells coexpressing CMX-Gal4N-DRIP205 assessed as DRIP205 recruitment at 10 uM after 16 hrs by mammalian two-hybrid assay", "type": "cell-based", "conditions": "hek293, 16 h", "procedure,_shortened": "(§2)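 Mammalian two-hybrid in HEK293 cells by calcium phosphate cotransfection: CMX-VP16N-hLXRα, Gal4N-fused SRC1, DRIP205, NCoR or SMRT (15 ng), tk-MH100×4-luc (50 ng) and CMX-β-gal (10 ng). Compound or DMSO added 8 h after transfection for 16 h. Luciferase was normalized to β-galactosidase, in triplicate.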"}, "[8]": {"biological_target": "T1, Oxysterols receptor LXR-alpha", "test": "Transactivational agonist activity at human LXRalpha transfected in HEK293 cells coexpressing CMX-Gal4N-SRC1 assessed as SRC1 recruitment at 10 uM after 16 hrs by mammalian two-hybrid assay", "type": "cell-based", "conditions": "hek293, 16 h", "procedure,_shortened": "as §2"}, "[9]": {"biological_target": "T4, Oxysterols receptor LXR-alpha (Homo sapiens) (UniProt Q13133)", "T4 sequence (whole entry)": "T1 sequence (Q13133 whole entry)", "test": "Transactivational antagonist activity at human LXRalpha transfected in HEK293 cells coexpressing CMX-Gal4N-NCoR assessed as NCoR recruitment after 16 hrs by reporter gene assay", "type": "functional, cell-based", "procedure,_shortened": "as §2"}, "[10]": {"test_system": "Peritoneal macrophage cell", "test": "Inhibition of LPS-induced IL-1beta mRNA expression in LXRalpha-deficient C57BL/6J mouse peritoneal macrophages at 10 uM incubated for 6 hrs prior to LPS-challenge measured after 18 hrs by RT-PCR analysis", "type": "functional, cell-based", "procedure,_shortened": "as §1"}}, "note": "Activity calls are given as the source filed them. No cut-off for these calls is given here.", "data": [{"smiles": "C=C1c2ccccc2C(=O)N(C)c2ccc(CC)cc21", "values": [{"measurement": "IC50", "setting": "[1]", "result": "> 30", "unit": "µM"}, {"measurement": "inhibition", "setting": "[2]", "result": "inactive"}, {"measurement": "Activity", "setting": "[3]", "result": "Not Active"}, {"measurement": "IC50", "setting": "[4]", "result": "> 30", "unit": "µM"}, {"measurement": "Activity", "setting": "[5]", "result": "inactive"}, {"measurement": "inhibition", "setting": "[6]", "result": "Active"}, {"measurement": "Activity", "setting": "[7]", "result": "Non-toxic"}, {"measurement": "Activity", "setting": "[8]", "result": "Non-toxic"}, {"measurement": "Activity", "setting": "[9]", "result": "Dose-dependent effect"}, {"measurement": "inhibition", "setting": "[10]", "result": "inactive"}]}]}
